Activity calls are given as the source filed them. No cut-off for these calls is given here.
Experiments:
Phomopsis obscurans [1] = test: Antifungal activity against Phomopsis obscurans assessed as growth inhibition after 120 hr by NCCLS M27-A broth microdilution method; type: functional, organism-based; conditions: Paraphomopsis obscurans
Procedure, shortened: (§1)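 Broth microdilution adapted from the NCCLS M27-A yeast method for conidia-forming filamentous plant pathogens. Growth inhibition was read at 48 h and 72 h for Botrytis cinerea, and at 120 h and 144 h for Phomopsis viticola and P. obscurans. The highest concentration tested was 30 μM. Captan served as the internal standard. Means were compared by ANOVA with Fisher's protected LSD.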

Botrytis cinerea [2] = test: Antifungal activity against Botryotinia fuckeliana assessed as growth inhibition after 48 hr by NCCLS M27-A broth microdilution method; type: functional, organism-based; procedure, shortened: as §1
Phomopsis obscurans [3] = test: Antifungal activity against Phomopsis obscurans assessed as growth inhibition after 144 hr by NCCLS M27-A broth microdilution method; type: functional, organism-based; conditions: Paraphomopsis obscurans; procedure, shortened: as §1
[4] = Octanol-water partition coefficient, log P of the compound by HPLC analysis; type: physicochemical
Procedure, shortened: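 Log P was estimated by isocratic reversed-phase HPLC on a Gemini C18 column (5 μm, 4.6 × 150 mm). The mobile phase was MeOH/H2O/2% HCOOH in H2O (55:43:2, w/w) at 1.0 mL/min and 37 °C, with samples dissolved in the mobile phase. Capacity factor K = (t1 − t0)/t0, with t0 taken from D2O. […] At least 5 injections were made.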

Botrytis cinerea [5] = test: Antifungal activity against Botryotinia fuckeliana assessed as growth inhibition after 72 hr by NCCLS M27-A broth microdilution method; type: functional, organism-based; procedure, shortened: as §1
Phomopsis obscurans [6] = test: Antifungal activity against Phomopsis obscurans assessed as growth inhibition at 30 uM after 144 hr by NCCLS M27-A broth microdilution method; type: functional, organism-based; conditions: Paraphomopsis obscurans; procedure, shortened: as §1
Diaporthe ampelina [7] = test: Antifungal activity against Diaporthe ampelina assessed as growth inhibition after 144 hr by NCCLS M27-A broth microdilution method; type: functional, organism-based; procedure, shortened: as §1
Diaporthe ampelina [8] = test: Antifungal activity against Diaporthe ampelina assessed as growth inhibition after 120 hr by NCCLS M27-A broth microdilution method; type: functional, organism-based; procedure, shortened: as §1
Diaporthe ampelina [9] = test: Antifungal activity against Diaporthe ampelina assessed as growth inhibition at 30 uM after 144 hr by NCCLS M27-A broth microdilution method; type: functional, organism-based; procedure, shortened: as §1

SMILES | Activity (Phomopsis obscurans [1]) | Activity (Botrytis cinerea [2]) | Activity (Phomopsis obscurans [3]) | logP ([4]; read-out: logP) | Activity (Botrytis cinerea [5]) | Activity (Phomopsis obscurans [6]) | logP [4] | Activity (Diaporthe ampelina [7]) | Activity (Diaporthe ampelina [8]) | Activity (Diaporthe ampelina [9])
CC(C)/C=C/c1c(O)cc(/C=C/C2=CC(=O)OC2CC(=O)O)cc1O (centres undefined) | inactive | inactive | inactive | 2.59 | inactive |  |  |  |  | 
COc1cccc(CCc2ccc(O)cc2)c1 |  |  |  |  |  | Active | 3.07 |  |  | 
O=C1C2CC=CCC2C(=O)N1SC(Cl)(Cl)Cl (centres undefined) |  |  |  |  |  |  |  | Active |  | 
Oc1ccc(/C=C/c2ccccc2)cc1O |  | Active |  |  | inactive | inactive |  |  | inactive | 
COc1cc(/C=C/c2ccccc2)cc(OC)c1 [3,5-O-DIMETHYLPINOSYLVIN] |  |  |  | 4.15 |  | inactive |  |  |  | 
Oc1cccc(CCc2ccccc2)c1 [3-PHENETHYLPHENOL] |  |  |  |  |  | Active | 3.19 |  | Active | Active
Oc1ccc(/C=C/c2cccc(O)c2)cc1 [(E)-3,4'-STILBENDIOL] |  |  |  | 2.08 |  | Active |  |  |  | 
Oc1cccc(/C=C/c2ccccc2)c1 [(E)-3-STILBENOL] |  |  |  |  |  | Active | 3.22 |  |  | 
COc1cccc(/C=C/c2ccc(O)cc2)c1 [(E)-5-METHOXY-4'-STILBENOL] |  |  |  |  |  | Active | 3.14 |  | Active | 
CC(C)/C=C/c1c(O)cc(/C=C/c2ccc(O)c(O)c2)cc1O [ARACHIDIN-1] | inactive | inactive | inactive |  | inactive |  | 2.44 |  |  | 
CC(C)=CCc1c(O)cc(/C=C/c2ccc(O)cc2)cc1O [ARACHIDIN-2] | inactive | inactive | inactive | 2.56 | inactive |  |  |  |  | 
CC(C)/C=C/c1c(O)cc(/C=C/c2ccc(O)cc2)cc1O [ARACHIDIN-3] | inactive | inactive | inactive | 2.83 | inactive |  |  |  |  | 
CC(C)/C=C/c1c(O)cc(/C=C/c2ccccc2)cc1O [ARAHYPIN-1] | Active | inactive | Active |  | inactive |  | 3.71 | Active |  | 
CC(C)(O)C(O)Cc1cc(/C=C/c2cc(O)cc(O)c2)ccc1O (centres undefined) [ARAHYPIN-2] | Active | inactive | inactive |  | inactive |  | 1.36 |  |  | 
CC(C)(O)C(O)Cc1c(O)cc(/C=C/c2ccc(O)cc2)cc1O (centres undefined) [ARAHYPIN-3] |  | inactive |  |  | inactive |  | 1.59 |  |  | 
CC(C)(O)C(O)Cc1c(O)cc(/C=C/c2ccccc2)cc1O (centres undefined) [ARAHYPIN-4] |  | inactive |  |  | inactive |  | 2.59 |  |  | 
CC1(C)C=Cc2c(O)cc(/C=C/c3ccc(O)cc3)cc2O1 [ARAHYPIN-5] |  | inactive |  |  | inactive |  | 3.34 | Active |  | 
CC(C)=CCc1c(O)cc(/C=C/c2ccccc2)cc1O [CHIRICANINE A] | inactive | inactive | Active |  | inactive |  | 3.46 | Active |  | 
CC(C)=CCC/C(C)=C/Cc1c(O)cc(/C=C/c2ccc(O)cc2O)cc1O [CHLOROPHORIN] |  | Active |  |  | Active | Active | 3.29 |  | Active | 
COc1cc(O)cc(/C=C/c2ccccc2)c1 [PINOSYLVIN METHYL ETHER] |  |  |  | 3.21 |  | Active |  |  | Active | 
Oc1cc(O)cc(/C=C/c2ccccc2)c1 [PINOSYLVIN] |  | Active |  | 2.25 | inactive | inactive |  |  | inactive | 
COc1cc(/C=C/c2ccc(O)cc2)cc(OC)c1 [PTEROSTILBENE] |  | Active |  | 3.15 | Active | Active |  |  |  | 
Oc1ccc(/C=C/c2cc(O)cc(O)c2)cc1 [RESVERATROL] |  | Active |  | 1.35 | inactive | inactive |  |  | inactive | 
COc1ccc(/C=C/c2cc(O)cc(O[C@@H]3O[C@H](CO)[C@@H](O)[C@H](O)[C@H]3O)c2)cc1O [RHAPONTIN] |  |  |  |  | Active | Active | 0.74 |  |  | 
COc1ccc(/C=C/c2cc(OC)cc(OC)c2)cc1 [TRISMETHOXYRESVERATROL] |  |  |  | 4.07 |  | Active |  |  |  | 

— ChEMBL document CHEMBL3045061, “Biological activity of peanut (Arachis hypogaea) phytoalexins and selected natural and synthetic Stilbenoids” (J Agric Food Chem, 2011)
